Source: PubChem BioAssay
Rows were chosen to be rich in hits. Some 1.8% of all compounds tested hit in one or more screens of this group.
Insulin prom up = MIN6 insulin promoter up-regulation; MIN6 insulin promoter-GFP reporter, high-content imaging; active compounds read high; z-score at 5 µM; 0.3% of 190,000 active; AID 1625;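 active = z-score above 3 at 5 µM with at least 500 cells counted in the well; inconclusive = wells under 500 cells, flagged as cytotoxic or low count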
TNAP act hiacc = increases human TNAP activity under high phosphate acceptor concentration | AID 1136 | purified TNAP, CDP-star luminescence, 1 M DEA, 30 min; active compounds read high; 0 = EDTA background, 1 = DMSO-only activity | 200,000 tested, under 10 active | activation factor at 20 µM | P05186;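 active = activation factor at least 2 at 20 µM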
Target sequence (P05186 whole entry, looked up): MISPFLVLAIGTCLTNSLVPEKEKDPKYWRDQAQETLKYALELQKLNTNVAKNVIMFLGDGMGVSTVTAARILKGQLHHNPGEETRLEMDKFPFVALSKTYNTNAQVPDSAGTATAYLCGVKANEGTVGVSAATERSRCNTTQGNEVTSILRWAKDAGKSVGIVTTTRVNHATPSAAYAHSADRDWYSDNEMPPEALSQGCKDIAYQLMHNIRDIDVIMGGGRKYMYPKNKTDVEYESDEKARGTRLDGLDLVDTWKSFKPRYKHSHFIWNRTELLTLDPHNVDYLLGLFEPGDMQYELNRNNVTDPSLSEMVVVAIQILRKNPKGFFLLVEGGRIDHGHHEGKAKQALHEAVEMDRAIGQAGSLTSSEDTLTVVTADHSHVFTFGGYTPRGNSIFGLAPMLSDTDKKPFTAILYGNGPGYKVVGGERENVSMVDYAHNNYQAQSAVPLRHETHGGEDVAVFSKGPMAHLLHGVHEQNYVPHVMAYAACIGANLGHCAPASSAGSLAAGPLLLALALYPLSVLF
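Measured by: Luminescent substrate turnover signal | Test system: Human TNAP | Input: TNAP 1/800 final | Dosing: 20 µM single point | Schedule: 30 min, room temperature | Controls: EDTA wells as negative control, DMSO wells as positive control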
p47phox inh = inhibitors of human p47phox binding; P14598; p47phox/p22phox peptide binding, fluorescence polarization, 2 h; inhibition, % at 24.7 µM; 0.53% of 220,000 active; AID 1274;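 active = inhibition above about 30%, limit read from the data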;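 also: 0% = p47phox with labelled peptide and 100% = labelled peptide alone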
Autophagy mod = autophagy modulation, high-content screen; MEF GFP-LC3 puncta imaging; test concentration mostly 10 µM; calls only at 10 µM (by protocol); 0.98% of 190,000 active; AID 463193;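 active = percentage of spot-positive cells more than 3 SD above its plate mean, without a fluorescence outlier flag or 80% toxicity; inconclusive = no clear call, values can overlap the other calls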;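 also: spot-positive cell cutoff set from DMSO-treated cells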
TNAP inh no acc = TNAP (human) inhibition, acceptor-free conditions; inhibition, % at 20 µM; 0.26% of 200,000 active; purified TNAP, CDP-star luminescence, 30 min; P05186; AID 1012;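 active = tissue-nonspecific alkaline phosphatase inhibition above about 50% at 20 µM in the single-dose screen, limit read from the data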;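 also: 0% = DMSO negative control and 100% = EDTA positive control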
TNAP inh hi DEA = inhibitors of human TNAP at high phosphate acceptor concentration; P05186; 0.03% of 200,000 active; purified TNAP, CDP-star luminescence, 1 M DEA; inhibition, % at 20 µM;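 active = over 50% inhibition of tissue-nonspecific alkaline phosphatase at 20 µM in the single-dose screen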;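 also: plate controls were DMSO wells for no effect and EDTA-quenched wells as full inhibition for full effect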
* marks the source's active call; other numbers are inactive results; i = inactive; ? = inconclusive; / = not tested or not shown; + = active, no number.

SMILES | Insulin prom up | TNAP act hiacc | p47phox inh | Autophagy mod | TNAP inh no acc | TNAP inh hi DEA
CCCCSCCCNC(=S)Nc1ccccc1C | / | 1 | -9 | i | 2 | 0
CCCCCCCCCOC(=O)C[n+]1csc(CCO)c1C | -0.48 | 1 | -6 | i | 61* | -1
COc1ccc(OC)c(NC(=O)CSc2nc3ccccc3c3nc4ccccc4n23)c1 | 0.11 | 1 | 79* | i | -3 | -2
CC(=O)Nc1ccc(/C(C)=N/Nc2nc(Nc3ccccc3)nc(N3CCOCC3)n2)cc1 | -0.46 | 1 | -14 | + | -5 | -3
COc1ccc(-c2[nH]ncc2CN2CCCC2c2nonc2C)c(F)c1 (stereo unspecified) | -0.56 | 1.1 | -5 | i | 51* | -6
CC(C)(C)C1CCc2c(C(=O)NNC(=O)CCC(=O)O)csc2C1 (stereo unspecified) | 0.86 | 1 | -4 | i | -8 | -2
N#C/C(=C\c1ccc(/C=C(/C#N)c2nn(CCO)c(N)c2C#N)cc1)c1nn(CCO)c(N)c1C#N | / | 0.9 | -26 | + | 10 | 5
CCN(CC)S(=O)(=O)c1cc(C(=O)Nc2cccnc2Cl)ccc1Cl | -0.08 | 1 | -8 | i | -7 | -4
COc1ccccc1NS(=O)(=O)c1cc([N+](=O)[O-])ccc1N/N=C/c1sc(N2CCOCC2)nc1-c1ccccc1 | / | 0.6 | -52 | + | 34 | 40
CN(C)c1ccc(/C=C2\C(=N)N3C(=NC2=O)Sc2cc(S(C)(=O)=O)ccc23)cc1 | / | / | -60 | / | / | /
CCCc1nnc(SCC(=O)N2CCCC2)n1Cc1ccco1 | 0.16 | 1.1 | 3 | i | -10 | -7
CCCCCCCCCCCCOC(=O)C[N+](C)(C)C | -1.8 | / | -9 | / | / | /
Cc1ccc(S(=O)(=O)N2c3ccccc3CC2C)cc1 (stereo unspecified) | -1.2 | 1.1 | -62 | i | -16 | -7
O=C(c1ccc([N+](=O)[O-])cc1)N(Cc1ccc(Cl)cc1Cl)N1C(=O)CCCC1=O | 0.06 | 1 | 1 | i | -6 | -1
O=C(Nc1nc2ccc(S(=O)(=O)N3CCCC3)cc2s1)C1CCCCC1 | -0.22 | 1 | -15 | + | -10 | -3
CN1/C(=C/C=C(C#N)C#N)C=Cc2ccccc21 | / | / | -263 | / | / | /
CCOC(=O)/C=c1\s/c(=C\c2ccc3cc(OC)ccc3c2)c(=O)n1CC(=O)NCc1ccc2c(c1)OCO2 | 0.98 | 1 | -30 | + | -7 | 1
O=C(Cc1ccc(Cl)cc1)NNC(=O)Nc1cccc2ccccc12 | -0.07 | 1 | 60* | i | -3 | 2
CCNS(=O)(=O)c1ccc(CCC(=O)NCc2ccc(C)cc2)cc1 | -0.28 | 1 | 0 | + | -5 | -3
ONC(=Nc1cccc(C(F)(F)F)c1)c1cccnc1 | -0.77 | / | -5 | / | / | /
CCCCCCCCCn1c2c(c(=N)c3c1CCC3)CCC2 | ? | 1.1 | 9 | i | -9 | -8
CCC(=O)n1nc(-c2ccc(Cl)cc2)nc1SC | / | 1 | -5 | i | 60* | 0
CC1(c2ccc(Cl)cc2)NC(=O)CS1 (stereo unspecified) | / | 1 | -1 | i | -5 | -1
N#CC1=C2SCC(O)(c3ccccc3)N2C(=O)CC1c1ccccc1 (stereo unspecified) | -0.89 | 1.1 | -40 | + | -14 | -9
O=C(Nc1ccccc1O)c1nc(Cl)ccc1Cl | 1.1 | 1 | -11 | i | -1 | -2
CNC(=S)/N=C/NOCc1ccc(Cl)cc1Cl | -2.6 | 1 | -5 | + | -14 | -2
CCC(C)C(NC(=O)c1ccccc1NC(=O)c1ccc(OC)cc1)C(=O)NCc1ccco1 (stereo unspecified) | -0.95 | 1.1 | 50* | i | -187 | -11
CC(C)CNC(=O)COc1ncnc2sccc12 | 1.5 | 1 | 6 | i | 2 | 0
